From ChEMBL document CHEMBL3297707, “Dual protonophore-chitinase inhibitors dramatically affect O. volvulus molting” (J Med Chem, 2014)
Activity calls are given as the source filed them. The rule behind the calls is not given here.

Legend:
Chitinase [1] = target: T1, Chitinase (Onchocerca volvulus, UniProt Q25615); test: Inhibition of Onchocerca volvulus L3 larvae chitinase using 20 uM 4-methylumbelliferyl-N,N',N''-beta-chitotrioside as substrate after 10 mins by microplate reader analysis
T1 sequence (Q25615 whole entry): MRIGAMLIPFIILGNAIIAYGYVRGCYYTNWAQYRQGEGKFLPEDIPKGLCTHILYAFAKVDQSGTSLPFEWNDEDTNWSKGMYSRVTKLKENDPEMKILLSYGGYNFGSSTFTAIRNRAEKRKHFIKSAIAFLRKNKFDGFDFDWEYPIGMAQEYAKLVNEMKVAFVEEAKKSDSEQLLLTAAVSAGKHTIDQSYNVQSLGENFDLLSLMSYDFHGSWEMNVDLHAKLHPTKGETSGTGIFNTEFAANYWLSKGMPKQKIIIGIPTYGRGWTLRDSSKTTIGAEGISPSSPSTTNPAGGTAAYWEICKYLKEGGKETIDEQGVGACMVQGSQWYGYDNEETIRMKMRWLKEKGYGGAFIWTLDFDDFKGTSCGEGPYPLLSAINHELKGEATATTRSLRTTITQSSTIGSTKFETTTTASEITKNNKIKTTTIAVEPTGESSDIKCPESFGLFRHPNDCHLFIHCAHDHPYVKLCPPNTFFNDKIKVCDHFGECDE

[2] = target: T2, Chitinase (Onchocerca volvulus) (UniProt Q25615); test: Inhibition of Onchocerca volvulus L3 larvae chitinase using 20 uM 4-methylumbelliferyl-N,N',N''-beta-chitotrioside as substrate at 10 uM after 10 mins by microplate reader analysis
T2 sequence (whole entry): T1 sequence (Q25615 whole entry)

Chitinase [3] = target: T1, Chitinase; test: Competitive inhibition of Onchocerca volvulus L3 larvae chitinase using 20 uM 4-methylumbelliferyl-N,N',N''-beta-chitotrioside as substrate after 10 mins by microplate reader analysis
Brugia malayi = test: Inhibition of Brugia malayi chitinase using 20 uM 4-methylumbelliferyl-N,N',N''-beta-chitotrioside as substrate at 10 uM after 10 mins by microplate reader analysis
Entamoeba histolytica = test: Inhibition of Entamoeba histolytica chitinase using 20 uM 4-methylumbelliferyl-N,N',N''-beta-chitotrioside as substrate at 10 uM after 10 mins by microplate reader analysis
HEK-293T [4] = test: Protonophoric activity in human HEK293T/17 cells assessed as mitochondrial membrane depolarization at 50 uM for 30 mins by TMRE dye based fluorescence spectrometry; assay type: functional, cell-based
Summary of the method: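 HEK 293T/17 cells suspended at 1–2 × 10^6/mL in 10% FBS DMEM, given 50 μM compound or DMSO for 30 min at 37 °C, then stained with TMRE (~450 nM final) for 30 min in the dark at 37 °C. After washes in 0.2% BSA/PBS, fluorescence read on a plate reader (ex 549, em 575 nm). Mean ± sd, n = 3.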

HEK-293T [5] = test: Protonophoric activity in human HEK293T/17 cells assessed as mitochondrial membrane depolarization at 50 uM for 30 mins by TMRE dye based flow cytometry; assay type: functional, cell-based
Summary of the method: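 Trypsinized HEK 293T/17 cells at 1–2 × 10^6/mL in 10% FBS DMEM, exposed to 50 μM compound or DMSO for 30 min at 37 °C. TMRE (~450 nM final) added for 30 min in the dark at 37 °C. Cells washed with 0.2% BSA/PBS; membrane polarization read by flow cytometry on 1–2 × 10^6 cells per sample.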

Caenorhabditis elegans [6] = test: Drug accumulation in Caenorhabditis elegans at 10 uM after 6 hrs by LC-MS analysis; assay type: ADME, organism-based; details: in vivo
Summary of the method: (§1)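 Synchronized worms grown to late L4 on E. coli OP50 at 25 °C for 40 h, washed and suspended in M9 (~5–10 worms/μL). Compound added at 10 μM (~2 nmol/mg worm) for 6 or 12 h at rt. Worms washed with 0.1% SDS, then water, and lyophilized. Extracted in cold MeOH/MeCN (1:1) with internal standard and quantified by LC-TOF MS against calibration in blank worms. Mean ± sd, n = 3, nmol/mg worm.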

Caenorhabditis elegans [7] = test: Drug accumulation in Caenorhabditis elegans at 10 uM after 12 hrs by LC-MS analysis; assay type: ADME, organism-based; details: in vivo; summary of the method: as §1
Onchocerca volvulus [8] = test: Antiparasitic activity against Onchocerca volvulus assessed as inhibition of L3 to L4 larval molting at 10 uM for 24 hrs measured until 6 days by using inverted microscopic analysis in presence of PBMC; assay type: functional, organism-based
Summary of the method: (§2)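 O. volvulus L3 larvae pre-incubated with compound for 24 h, then complete medium (20% heat-inactivated FCS) and normal PBMCs added; molting assessed on day 6. Combination lines use a 1:1 mix with CCCP, each at the stated concentration. Percent molting taken over 10 wells, on average 5–10 larvae per well.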

Onchocerca volvulus [9] = test: Antiparasitic activity against Onchocerca volvulus assessed as inhibition of L3 to L4 larval molting at 1 uM for 24 hrs measured until 6 days by using inverted microscopic analysis in presence of PBMC; assay type: functional; summary of the method: as §2
HEK-293T [10] = test: Cytotoxicity against human HEK293T/17 cells assessed as cell viability at 1 to 10 uM for 24 hrs by MTS assay; assay type: cell-based
Summary of the method: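 HEK 293T/17 cells (2 × 10^4) plated and held 24 h at 37 °C, then treated at 1 and 10 μM final. MTS viability read at 0.5 and 24 h post-incubation.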

Caenorhabditis elegans [11] = test: Drug metabolism in Caenorhabditis elegans assessed as 3-iodo closantel formation after 12 hrs by LC/MS analysis; assay type: ADME, organism-based; details: in vivo
Caenorhabditis elegans [12] = test: Drug metabolism in Caenorhabditis elegans assessed as 5-iodo closantel formation after 12 hrs by LC/MS analysis; assay type: ADME, organism-based; details: in vivo
Caenorhabditis elegans [13] = test: Drug metabolism in Caenorhabditis elegans assessed as sulfated metabolite formation after 12 hrs by LC/MS analysis; assay type: ADME, organism-based; details: in vivo
Caenorhabditis elegans [14] = test: Drug metabolism in Caenorhabditis elegans assessed as glycosylated metabolite formation after 12 hrs by LC/MS analysis; assay type: ADME, organism-based; details: in vivo
Caenorhabditis elegans [15] = test: Drug metabolism in Caenorhabditis elegans assessed as glucordinated metabolite formation after 12 hrs by LC/MS analysis; assay type: ADME, organism-based; details: in vivo
Caenorhabditis elegans [16] = test: Toxicity in Caenorhabditis elegans; assay type: organism-based; details: in vivo
Onchocerca volvulus [17] = test: Antiparasitic activity against Onchocerca volvulus assessed as inhibition of L3 to L4 larval molting at 100 uM for 24 hrs measured until 6 days by using inverted microscopic analysis in presence of PBMC; assay type: functional, organism-based; summary of the method: as §2
Onchocerca volvulus [18] = test: Antiparasitic activity against Onchocerca volvulus assessed as inhibition of L3 to L4 larval molting at 0.5 uM for 24 hrs measured until 6 days by using inverted microscopic analysis in presence of PBMC and 0.5 uM protonophore CCCP; assay type: functional, organism-based; summary of the method: as §2
Onchocerca volvulus [19] = test: Antiparasitic activity against Onchocerca volvulus assessed as inhibition of L3 to L4 larval molting at 1 uM for 24 hrs measured until 6 days by using inverted microscopic analysis in presence of PBMC and 1 uM protonophore CCCP; assay type: functional, organism-based; summary of the method: as §2
Onchocerca volvulus [20] = test: Antiparasitic activity against Onchocerca volvulus assessed as inhibition of L3 to L4 larval molting at 2.5 uM for 24 hrs measured until 6 days by using inverted microscopic analysis in presence of PBMC and 2.5 uM protonophore CCCP; assay type: functional, organism-based; summary of the method: as §2
Plasmodium falciparum = test: Inhibition of Plasmodium falciparum chitinase using 20 uM 4-methylumbelliferyl-N,N',N''-beta-chitotrioside as substrate at 10 uM after 10 mins by microplate reader analysis

SMILES: O=C(Nc1ccc(Oc2ccc(Cl)cc2)c(Cl)c1)c1cc(I)cc(I)c1O [RAFOXANIDE]
- IC50 (Chitinase [1]): 0.34 µM
- inhibition [2]: Active
- Ki (Chitinase [3]): 0.13 µM
- inhibition (Brugia malayi): inactive
- inhibition (Entamoeba histolytica): inactive
- Activity (HEK-293T [4]): Active
- Activity (HEK-293T [5]): Active
- Drug uptake (Caenorhabditis elegans [6]): 1.55 nmol/mg
- Drug uptake (Caenorhabditis elegans [7]): 1.73 nmol/mg
- inhibition (Onchocerca volvulus [8]): Active
- inhibition at 1 µM (Onchocerca volvulus [9]): 84%
- Activity (HEK-293T [10]): Non-toxic

SMILES: Cc1cc(C(C#N)c2ccc(Cl)cc2)c(Cl)cc1NC(=O)c1cc(I)cc(I)c1O (stereo not given) [CLOSANTEL]
- Activity (HEK-293T [4]): Active
- Activity (HEK-293T [5]): Active
- Drug uptake (Caenorhabditis elegans [6]): Active
- Drug metabolism (Caenorhabditis elegans [11]): metabolite_detected
- Drug metabolism (Caenorhabditis elegans [12]): metabolite_detected
- Drug metabolism (Caenorhabditis elegans [13]): metabolite_notdetected
- Drug metabolism (Caenorhabditis elegans [14]): metabolite_notdetected
- Drug metabolism (Caenorhabditis elegans [15]): metabolite_notdetected
- Activity (Caenorhabditis elegans [16]): Non-toxic

SMILES: CN(C(=O)c1cc(I)cc(I)c1O)c1ccc(Oc2ccccc2)cc1
- IC50 (Chitinase [1]): 1.81 µM

SMILES: COc1c(I)cc(I)cc1C(=O)Nc1ccc(Oc2ccccc2)cc1
- IC50 (Chitinase [1]): 1.28 µM
- Activity (HEK-293T [4]): inactive
- Activity (HEK-293T [5]): inactive

SMILES: O=C(Nc1ccc(Oc2ccc(F)cc2)cc1)c1cc(I)cc(I)c1O
- IC50 (Chitinase [1]): 1.57 µM

SMILES: COc1c(I)cc(I)cc1C(=O)Nc1ccc(Oc2ccc(Cl)cc2)cc1
- IC50 (Chitinase [1]): 0.6 µM
- inhibition [2]: Active
- inhibition (Brugia malayi): inactive
- inhibition (Entamoeba histolytica): inactive
- Activity (HEK-293T [4]): inactive
- Activity (HEK-293T [5]): inactive
- Drug uptake (Caenorhabditis elegans [6]): Active
- inhibition (Onchocerca volvulus [8]): Active
- inhibition (Onchocerca volvulus [9]): inactive
- inhibition (Onchocerca volvulus [17]): Active
- inhibition (Onchocerca volvulus [18]): inactive
- inhibition (Onchocerca volvulus [19]): inactive
- inhibition (Onchocerca volvulus [20]): Active
- inhibition (Plasmodium falciparum): inactive

SMILES: O=C(Nc1ccc(-c2ccccc2)cc1)c1cc(I)cc(I)c1O
- IC50 (Chitinase [1]): 0.47 µM
- inhibition [2]: Active
- inhibition (Brugia malayi): inactive
- inhibition (Entamoeba histolytica): inactive
- Drug uptake (Caenorhabditis elegans [6]): Active
- inhibition (Plasmodium falciparum): inactive

SMILES: O=C(Nc1ccc(-c2ccc(Cl)cc2)cc1)c1cc(I)cc(I)c1O
- IC50 (Chitinase [1]): 0.37 µM
- inhibition [2]: Active
- inhibition (Brugia malayi): inactive
- inhibition (Entamoeba histolytica): inactive
- Drug uptake (Caenorhabditis elegans [6]): Active
- inhibition (Plasmodium falciparum): inactive

SMILES: O=C(Nc1ccc(Oc2ccccc2Cl)cc1)c1cc(I)cc(I)c1O
- IC50 (Chitinase [1]): 1.2 µM

SMILES: O=C(Nc1ccc(Oc2cccc(Cl)c2)cc1)c1cc(I)cc(I)c1O
- IC50 (Chitinase [1]): 1.74 µM

SMILES: Cc1ccc(-c2ccc(NC(=O)c3cc(I)cc(I)c3O)cc2)cc1
- IC50 (Chitinase [1]): 0.99 µM

SMILES: O=C(Nc1ccc2ccccc2c1)c1cc(I)cc(I)c1O
- IC50 (Chitinase [1]): 0.94 µM
- Activity (HEK-293T [4]): Active
- Activity (HEK-293T [5]): Active
- Drug uptake (Caenorhabditis elegans [6]): Active
- Drug uptake (Caenorhabditis elegans [7]): 1.13 nmol/mg
- inhibition (Onchocerca volvulus [8]): Active
- inhibition at 1 µM (Onchocerca volvulus [9]): 84%
- Activity (HEK-293T [10]): Non-toxic

SMILES: O=C(Nc1ccc(Oc2ccc(Cl)cc2)cc1)c1cc(I)cc(I)c1O
- IC50 (Chitinase [1]): 0.7 µM
- inhibition [2]: Active
- inhibition (Brugia malayi): inactive
- inhibition (Entamoeba histolytica): inactive
- Activity (HEK-293T [4]): Active
- Activity (HEK-293T [5]): Active
- Drug uptake (Caenorhabditis elegans [6]): Active
- inhibition (Onchocerca volvulus [8]): Active
- inhibition at 1 µM (Onchocerca volvulus [9]): 84%
- Activity (HEK-293T [10]): Non-toxic

SMILES: COc1c(I)cc(I)cc1C(=O)O
- inhibition (Onchocerca volvulus [8]): inactive

SMILES: COc1c(I)cc(I)cc1C(=O)Nc1ccc2ccccc2c1
- IC50 (Chitinase [1]): 0.89 µM
- Activity (HEK-293T [4]): inactive
- Activity (HEK-293T [5]): inactive
- Drug uptake (Caenorhabditis elegans [6]): Active
- Drug uptake (Caenorhabditis elegans [7]): 1.28 nmol/mg
- inhibition (Onchocerca volvulus [8]): Active
- inhibition (Onchocerca volvulus [9]): inactive

SMILES: O=C(Nc1ccc(Oc2ccc(Cl)cc2)cc1)c1cc(I)cc(I)c1
- IC50 (Chitinase [1]): 0.87 µM
- Activity (HEK-293T [4]): inactive
- Activity (HEK-293T [5]): inactive
- Drug uptake (Caenorhabditis elegans [6]): Active

SMILES: Cc1ccc(Oc2ccc(NC(=O)c3cc(I)cc(I)c3O)cc2)cc1
- IC50 (Chitinase [1]): 1.11 µM

SMILES: COc1c(I)cc(I)cc1C(=O)N(C)c1ccc(Oc2ccccc2)cc1
- IC50 (Chitinase [1]): 3.71 µM
- Activity (HEK-293T [4]): inactive
- Activity (HEK-293T [5]): inactive

SMILES: O=C(Nc1ccc(Oc2ccccc2)cc1)c1cc(I)cc(I)c1O
- IC50 (Chitinase [1]): 1.98 µM
- Activity (HEK-293T [4]): Active
- Activity (HEK-293T [5]): Active

SMILES: N#CC(C#N)=NNc1cccc(Cl)c1 [CARBONYL CYANIDE M-CHLOROPHENYLHYDRAZONE]
- Drug uptake (Caenorhabditis elegans [6]): Active
- inhibition (Onchocerca volvulus [8]): Active

SMILES: O=C(Nc1ccc2ccccc2c1)c1cc(I)cc(I)c1
- IC50 (Chitinase [1]): 1.29 µM
- Activity (HEK-293T [4]): inactive
- Activity (HEK-293T [5]): inactive

SMILES: O=C(Nc1ccc(Oc2ccccc2)cc1)c1cc(I)cc(I)c1
- IC50 (Chitinase [1]): 1.06 µM
- Activity (HEK-293T [4]): inactive
- Activity (HEK-293T [5]): inactive
